# Test results reported in ChEMBL document CHEMBL5260843 (J Med Chem, 2019).
# The source made the active and inactive calls. The calls are words filed in the database; no cut-off is given here.
# Columns and labels:
# [1] = molecular target: T1, DCN1-like protein 1/NEDD8-conjugating enzyme Ubc12 (Homo sapiens, UniProt Q96GG9); test: Inhibition of GST-tagged DCN1 PONY domain (unknown origin)/human N-terminal acetylated UBC12 (1 to 12 residues) protein-protein interaction incubated for 1 hr by HTRF analysis; assay type: protein assay
# T1 sequence (Q96GG9 whole entry, the tested form may be a part): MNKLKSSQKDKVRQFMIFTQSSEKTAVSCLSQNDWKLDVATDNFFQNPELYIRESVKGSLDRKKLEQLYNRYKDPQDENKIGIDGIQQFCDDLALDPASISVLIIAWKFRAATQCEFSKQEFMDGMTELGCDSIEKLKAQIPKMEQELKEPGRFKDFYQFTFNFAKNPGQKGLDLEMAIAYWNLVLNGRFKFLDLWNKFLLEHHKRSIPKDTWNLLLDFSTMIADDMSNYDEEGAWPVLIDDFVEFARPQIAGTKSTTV
# T1 sequence (P61081 whole entry, further chain, the tested form may be a part): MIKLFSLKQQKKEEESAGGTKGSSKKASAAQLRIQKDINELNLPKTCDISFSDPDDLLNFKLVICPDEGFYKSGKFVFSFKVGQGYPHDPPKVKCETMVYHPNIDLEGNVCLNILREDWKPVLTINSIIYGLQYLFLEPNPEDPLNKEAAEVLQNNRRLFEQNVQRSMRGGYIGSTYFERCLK
# [2] = molecular target: Cullin-4B (Homo sapiens) (UniProt Q13620); test: Inhibition of cullin4B neddylation in UBC/DCN1 overactivated human MGC-803 cells at 1 uM incubated for 24 hrs by Western blot analysis; assay type: cell-based
# Cullin-4B (Homo sapiens), sequence (Q13620 whole entry): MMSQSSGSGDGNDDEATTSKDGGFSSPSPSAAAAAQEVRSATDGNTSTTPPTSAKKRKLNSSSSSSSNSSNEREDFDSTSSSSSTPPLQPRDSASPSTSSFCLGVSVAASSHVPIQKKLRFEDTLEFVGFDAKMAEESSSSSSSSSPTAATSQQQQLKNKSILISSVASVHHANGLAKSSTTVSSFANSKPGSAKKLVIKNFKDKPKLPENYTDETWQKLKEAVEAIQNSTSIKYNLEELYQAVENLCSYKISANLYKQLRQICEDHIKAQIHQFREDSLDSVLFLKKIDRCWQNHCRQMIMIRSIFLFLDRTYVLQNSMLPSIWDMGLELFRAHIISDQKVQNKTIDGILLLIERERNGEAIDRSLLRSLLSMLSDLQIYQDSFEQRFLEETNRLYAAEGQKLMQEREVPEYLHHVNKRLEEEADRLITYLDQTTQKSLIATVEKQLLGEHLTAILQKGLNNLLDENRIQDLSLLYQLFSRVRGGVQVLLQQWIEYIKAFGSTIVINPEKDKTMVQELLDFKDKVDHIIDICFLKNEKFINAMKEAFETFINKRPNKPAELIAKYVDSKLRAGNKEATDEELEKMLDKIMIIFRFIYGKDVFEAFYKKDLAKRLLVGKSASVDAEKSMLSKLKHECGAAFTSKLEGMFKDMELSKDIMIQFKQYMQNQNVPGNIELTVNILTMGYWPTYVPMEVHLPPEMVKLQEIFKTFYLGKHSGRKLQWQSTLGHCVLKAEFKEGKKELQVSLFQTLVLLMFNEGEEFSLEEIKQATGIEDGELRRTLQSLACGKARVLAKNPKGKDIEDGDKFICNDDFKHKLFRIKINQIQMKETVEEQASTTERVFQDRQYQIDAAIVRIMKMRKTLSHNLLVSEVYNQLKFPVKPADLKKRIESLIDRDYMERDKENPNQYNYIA
# In short: (§1)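 Cells in 6-well plates were exposed to compound for 24 h. MGC-803 were grown in DMEM and KYSE70 in RPMI 1640, both with 10% FBS at 37 °C and 5% CO2. Lysates were made in RIPA with protease inhibitors and quantified by BCA. 30 μg protein was run on 8% SDS-PAGE and blotted to nitrocellulose. Primary antibodies were applied overnight at 4 °C, then HRP secondaries, with ECL and film detection. GAPDH was the loading control. Run three times.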
# [3] = tested on: MGC-803; test: Induction of p27 accumulation in human MGC-803 cells 0.03 to 3 uM incubated for 24 hrs by Western blot analysis; assay type: functional, cell-based; conditions: dose 0.03-3 µM; in short: as §1
# [4] = tested on: MGC-803; test: Induction of NRF2 accumulation in human MGC-803 cells 0.03 to 3 uM incubated for 24 hrs by Western blot analysis; assay type: functional, cell-based; conditions: dose 0.03-3 µM; in short: as §1
# [5] = tested on: MGC-803; test: Inhibition of cullin2 neddylation in UBC/DCN1 overactivated human MGC-803 cells at 1 uM incubated for 24 hrs by Western blot analysis; assay type: cell-based; in short: as §1
# [6] = molecular target: Cullin-1 (Homo sapiens) (UniProt Q13616); test: Inhibition of cullin1 neddylation in UBC/DCN1 overactivated human MGC-803 cells at 1 uM incubated for 24 hrs by Western blot analysis; assay type: cell-based; in short: as §1
# Cullin-1 (Homo sapiens), sequence (Q13616 whole entry): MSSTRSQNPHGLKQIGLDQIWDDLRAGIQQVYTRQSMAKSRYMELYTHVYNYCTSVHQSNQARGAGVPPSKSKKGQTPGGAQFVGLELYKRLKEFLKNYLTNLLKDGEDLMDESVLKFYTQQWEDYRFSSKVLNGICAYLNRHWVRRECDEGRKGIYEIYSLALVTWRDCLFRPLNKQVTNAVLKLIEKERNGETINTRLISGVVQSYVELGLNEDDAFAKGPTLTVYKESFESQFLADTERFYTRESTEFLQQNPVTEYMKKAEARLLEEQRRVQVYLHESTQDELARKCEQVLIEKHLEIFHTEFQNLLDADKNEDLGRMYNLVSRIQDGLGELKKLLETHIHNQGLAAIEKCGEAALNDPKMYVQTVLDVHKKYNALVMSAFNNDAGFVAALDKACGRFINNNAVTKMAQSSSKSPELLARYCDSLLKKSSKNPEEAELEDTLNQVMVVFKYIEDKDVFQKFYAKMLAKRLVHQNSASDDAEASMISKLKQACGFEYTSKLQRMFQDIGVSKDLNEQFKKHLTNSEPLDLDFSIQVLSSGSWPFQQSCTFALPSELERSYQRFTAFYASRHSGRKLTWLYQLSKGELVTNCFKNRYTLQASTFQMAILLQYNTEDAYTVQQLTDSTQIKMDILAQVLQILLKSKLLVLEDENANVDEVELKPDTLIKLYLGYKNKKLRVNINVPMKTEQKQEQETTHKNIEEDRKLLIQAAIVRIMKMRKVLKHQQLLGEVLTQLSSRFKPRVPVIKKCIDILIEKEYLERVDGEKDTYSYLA
# [7] = tested on: MGC-803; test: Induction of p21 accumulation in human MGC-803 cells 0.03 to 3 uM incubated for 24 hrs by Western blot analysis; assay type: functional, cell-based; conditions: dose 0.03-3 µM; in short: as §1
# [8] = tested on: MGC-803; test: Inhibition of cullin3 neddylation in UBC/DCN1 overactivated human MGC-803 cells at 1 uM incubated for 24 hrs by Western blot analysis; assay type: cell-based; in short: as §1
# [9] = molecular target: T2, Cullin-5 (Homo sapiens) (UniProt Q93034); test: Inhibition of cullin5 neddylation in UBC/DCN1 overactivated human MGC-803 cells at 1 uM incubated for 24 hrs by Western blot analysis; assay type: cell-based; in short: as §1
# T2 sequence (whole entry): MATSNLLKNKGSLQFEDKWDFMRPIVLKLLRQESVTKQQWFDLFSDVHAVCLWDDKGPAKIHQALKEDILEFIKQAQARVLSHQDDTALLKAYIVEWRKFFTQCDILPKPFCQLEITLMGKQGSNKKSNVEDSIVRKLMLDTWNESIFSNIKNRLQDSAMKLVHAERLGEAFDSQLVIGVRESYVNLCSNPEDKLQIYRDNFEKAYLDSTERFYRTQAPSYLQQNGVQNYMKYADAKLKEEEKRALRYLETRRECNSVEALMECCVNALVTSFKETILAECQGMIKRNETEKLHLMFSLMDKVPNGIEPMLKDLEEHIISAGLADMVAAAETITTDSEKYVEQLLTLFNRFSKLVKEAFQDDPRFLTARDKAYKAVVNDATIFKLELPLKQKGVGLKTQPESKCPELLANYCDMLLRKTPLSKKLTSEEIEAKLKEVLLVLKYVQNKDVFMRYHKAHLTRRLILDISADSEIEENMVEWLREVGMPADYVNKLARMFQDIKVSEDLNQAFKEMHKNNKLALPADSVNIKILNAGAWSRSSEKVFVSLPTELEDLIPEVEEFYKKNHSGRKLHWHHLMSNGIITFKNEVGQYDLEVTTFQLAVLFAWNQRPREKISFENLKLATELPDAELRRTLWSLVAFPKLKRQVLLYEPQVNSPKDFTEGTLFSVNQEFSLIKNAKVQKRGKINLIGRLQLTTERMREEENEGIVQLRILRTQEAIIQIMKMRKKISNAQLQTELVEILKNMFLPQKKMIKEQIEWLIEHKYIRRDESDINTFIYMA
# [10] = molecular target: Cullin-4A (Homo sapiens) (UniProt Q13619); test: Inhibition of cullin4A neddylation in UBC/DCN1 overactivated human MGC-803 cells at 1 uM incubated for 24 hrs by Western blot analysis; assay type: cell-based; in short: as §1
# Cullin-4A (Homo sapiens), sequence (Q13619 whole entry, the tested form may be a part): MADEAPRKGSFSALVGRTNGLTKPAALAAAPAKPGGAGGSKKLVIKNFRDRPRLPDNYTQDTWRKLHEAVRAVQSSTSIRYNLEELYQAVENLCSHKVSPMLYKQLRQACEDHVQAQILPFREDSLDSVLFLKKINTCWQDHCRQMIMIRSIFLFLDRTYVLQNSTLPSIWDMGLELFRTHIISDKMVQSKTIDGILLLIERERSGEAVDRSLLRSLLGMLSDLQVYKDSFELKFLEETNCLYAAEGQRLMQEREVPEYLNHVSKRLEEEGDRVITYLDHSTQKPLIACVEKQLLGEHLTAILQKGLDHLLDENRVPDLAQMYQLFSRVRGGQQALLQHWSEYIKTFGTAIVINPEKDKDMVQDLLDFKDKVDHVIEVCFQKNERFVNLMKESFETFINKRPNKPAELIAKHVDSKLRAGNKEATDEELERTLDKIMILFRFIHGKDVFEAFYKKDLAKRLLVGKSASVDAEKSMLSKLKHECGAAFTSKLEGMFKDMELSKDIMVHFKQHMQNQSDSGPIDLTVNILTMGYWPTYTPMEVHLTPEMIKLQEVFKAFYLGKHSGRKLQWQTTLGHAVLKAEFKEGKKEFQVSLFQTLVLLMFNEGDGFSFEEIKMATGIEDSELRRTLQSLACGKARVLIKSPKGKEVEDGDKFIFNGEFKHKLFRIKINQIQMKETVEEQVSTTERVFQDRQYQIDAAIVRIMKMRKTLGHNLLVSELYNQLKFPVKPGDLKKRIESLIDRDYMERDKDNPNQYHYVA
# [11] = tested on: MGC-803; test: Induction of ROS generation in human MGC-803 cells at 1 uM incubated for 24 hrs by DCFH-DA staining based flow cytometry analysis (reference value: 1.4%); assay type: functional
# [12] = molecular target: Cullin-1 (Homo sapiens) (UniProt Q13616); test: Inhibition of cullin1 neddylation in UBC/DCN1 overactivated human MGC-803 cells at 0.3 to 10 uM incubated for 24 hrs by Western blot analysis; assay type: cell-based; conditions: dose 0.3-10 µM; in short: as §1
# [13] = tested on: MGC-803; test: Inhibition of cullin3 neddylation in UBC/DCN1 overactivated human MGC-803 cells at 0.3 to 10 uM incubated for 24 hrs by Western blot analysis; assay type: cell-based; conditions: dose 0.3-10 µM; in short: as §1
# [14] = tested on: MGC-803; test: Induction of ROS generation in human MGC-803 cells at 3 uM incubated for 24 hrs by DCFH-DA staining based flow cytometry analysis (reference value: 1.4%); assay type: functional
# [15] = tested on: MGC-803; test: Induction of ROS generation in human MGC-803 cells at 0.3 uM incubated for 24 hrs by DCFH-DA staining based flow cytometry analysis (reference value: 1.4%); assay type: functional
# [16] = tested on: MGC-803; test: Inhibition of cullin2 neddylation in UBC/DCN1 overactivated human MGC-803 cells at 0.3 to 10 uM incubated for 24 hrs by Western blot analysis; assay type: cell-based; conditions: dose 0.3-10 µM; in short: as §1
# [17] = molecular target: T2, Cullin-5 (Homo sapiens); test: Inhibition of cullin5 neddylation in UBC/DCN1 overactivated human MGC-803 cells at 0.3 to 10 uM incubated for 24 hrs by Western blot analysis; assay type: cell-based; conditions: dose 0.3-10 µM; in short: as §1
# [18] = molecular target: Cullin-4B (Homo sapiens) (UniProt Q13620); test: Inhibition of cullin4B neddylation in UBC/DCN1 overactivated human MGC-803 cells at 0.3 to 10 uM incubated for 24 hrs by Western blot analysis; assay type: cell-based; conditions: dose 0.3-10 µM; in short: as §1
# [19] = molecular target: Cullin-4A (Homo sapiens) (UniProt Q13619); test: Inhibition of cullin4A neddylation in UBC/DCN1 overactivated human MGC-803 cells at 0.3 to 10 uM incubated for 24 hrs by Western blot analysis; assay type: cell-based; conditions: dose 0.3-10 µM; in short: as §1
# [20] = molecular target: T1, DCN1-like protein 1/NEDD8-conjugating enzyme Ubc12; test: Inhibition of biotinylated DCN1 PONY domain (unknown origin)/human N-terminal acetylated UBC12 (1 to 12 residues) protein-protein interaction incubated for 1 hr by TR-FRET analysis; assay type: protein assay
# [21] = tested on: MGC-803; test: Induction of ROS generation in human MGC-803 cells at 3 uM incubated for 24 hrs by DCFH-DA staining based flow cytometry analysis (reference value: 2%); assay type: functional
# [22] = tested on: MGC-803; test: Induction of ROS generation in human MGC-803 cells at 0.3 uM incubated for 24 hrs by DCFH-DA staining based flow cytometry analysis (reference value: 2%); assay type: functional
# [23] = tested on: MGC-803; test: Induction of ROS generation in human MGC-803 cells at 1 uM incubated for 24 hrs by DCFH-DA staining based flow cytometry analysis (reference value: 2%); assay type: functional
# [24] = tested on: MGC-803; test: Inhibition of cullin3 neddylation in UBC/DCN1 overactivated human MGC-803 cells incubated for 24 hrs by Western blot analysis; assay type: cell-based; in short: as §1
# [25] = tested on: MGC-803; test: Induction of ROS generation in human MGC-803 cells at 1 uM incubated for 24 hrs by DCFH-DA staining based flow cytometry analysis (reference value: 1.2%); assay type: functional
# [26] = tested on: MGC-803; test: Induction of ROS generation in human MGC-803 cells at 0.3 uM incubated for 24 hrs by DCFH-DA staining based flow cytometry analysis (reference value: 1.2%); assay type: functional
# [27] = tested on: MGC-803; test: Induction of NRF2 accumulation in human MGC-803 cells 0.01 to 10 uM incubated for 24 hrs by Western blot analysis; assay type: functional, cell-based; conditions: dose 0.01-10 µM; in short: as §1
# [28] = tested on: MGC-803; test: Induction of ROS generation in human MGC-803 cells at 3 uM incubated for 24 hrs by DCFH-DA staining based flow cytometry analysis (reference value: 1.2%); assay type: functional
IC50 [1] [nM],SMILES,further results
16,Cc1cc(Sc2nnnn2CCN(C)C)n2nc(SCc3ccc(F)cc3)nc2n1,–
4210,Cc1cc(Sc2nnnn2CCN(C)C)n2nccc2n1,–
186,Cc1cc(Sc2nnnn2CCN(C)C)n2nc(SCc3ccc(C(F)(F)F)cc3)nc2n1,–
137,C=CCSc1nc2nc(C)cc(Sc3nnnn3CCN(C)C)n2n1,–
28,COc1ccc(CSc2nc3nc(C)cc(Sc4nnnn4CCN(C)C)n3n2)cc1,–
17,Cc1cc(Sc2nnnn2CCN(C)C)n2nc(SCc3ccc(Cl)c(F)c3)nc2n1,–
438,Cc1cc(Sc2nnnn2CCN(C)C)n2nc(SCCc3ccccc3)nc2n1,–
3360,Cc1nc2nc(SCc3ccc(Cl)cc3)nn2c(Sc2nnnn2CCN(C)C)c1C,–
290,CN(C)CCn1nnnc1Sc1cc(-c2ccccc2)nc2nc(SCc3ccccc3)nn12,–
> 50000,COCCOc1cc2ncnc(Sc3nnnn3CCN(C)C)c2cc1OCCOC,–
22,Cc1cc(Sc2nnnn2CCN(C)C)n2nc(SCc3ccccc3)nc2n1,–
192,Cc1cc(Sc2nnnn2CCN(C)C)n2nc(SCc3c(Cl)cccc3Cl)nc2n1,–
824,Cc1cc(Sc2nnnn2CCN(C)C)n2nc(SCc3ccccc3Br)nc2n1,–
268,Cc1cc(Sc2nnnn2CCN(C)C)n2nc(SC(C)C)nc2n1,–
209,Cc1cc(Sc2nnnn2CCN(C)C)n2nc(SCc3cccc4ccccc34)nc2n1,–
1360,CC(C)c1cc(Sc2nnnn2CCN(C)C)n2ncnc2n1,–
39,Cc1cc(Sc2nnnn2CCN(C)C)n2nc(SCc3ccc([N+](=O)[O-])cc3)nc2n1,–
61,CN(C)CCn1nnnc1Sc1c2c(nc3ncnn13)CCC2,–
1080,Cc1cc(Sc2nnnn2CCN(C)C)n2nc(SCc3cccc(C(F)(F)F)c3)nc2n1,–
352,CCc1cc(Sc2nnnn2CCN(C)C)n2nc(SCc3ccccc3)nc2n1,–
22,Cc1cc(Sc2nnnn2CCN(C)C)n2nc(SCc3ccc(F)c(Cl)c3)nc2n1,–
51,Cc1cc(Sc2nnnn2CCN(C)C)n2ncnc2n1,–
–,NS(=O)(=O)OC[C@@H]1C[C@@H](n2ccc3c(N[C@H]4CCc5ccccc54)ncnc32)C[C@@H]1O,inhibition [2]: Active; Activity [3]: Active; Activity [4]: Active; inhibition [5]: Active; inhibition [6]: Active; Activity [7]: Active; inhibition [8]: Active; inhibition [9]: Active; inhibition [10]: Active

IC50 [1] [nM],SMILES,further results
15800,c1ccc(-c2cc(Sc3nnnn3-c3ccccc3)n3ncnc3n2)cc1,–
195,Cc1cc(Sc2nnnn2CCN(C)C)n2nc(SCc3cccc(Br)c3)nc2n1,–
4890,Cc1cc(Sc2nnnn2CCN(C)C)n2nc(SCc3csc4ccc(Cl)cc34)nc2n1,–
309,Cc1cc(Sc2nnnn2CCN(C)C)n2nc(SCc3cc(=O)oc4c3ccc3ccccc34)nc2n1,–
79,C#CCSc1nc2nc(-c3ccccc3)cc(Sc3nnnn3CCN(C)C)n2n1,–
59,Cc1cc(Sc2nnnn2CCN(C)C)n2nc(SCC3CC3)nc2n1,–
532,Cc1cc(Sc2nnnn2CCN(C)C)n2nc(SCCCc3ccccc3)nc2n1,–
24,Cc1cc(Sc2nnnn2CCN(C)C)n2nc(SCc3ccccc3[N+](=O)[O-])nc2n1,–
> 50000,CCCCCc1c(C)nc2nc(SCc3ccc(Cl)cc3)nn2c1Sc1nnnn1CCN(C)C.Cl,Activity [11]: 2.6%; inhibition [12]: inactive; inhibition [13]: inactive; Activity [14]: 0.7%; Activity [15]: 2.5%; inhibition [16]: inactive; inhibition [17]: inactive; inhibition [18]: inactive; inhibition [19]: inactive
58,Cc1cc(Sc2nnnn2CCN(C)C)n2nc(SCC3CCCCC3)nc2n1,–
15,Cc1cc(Sc2nnnn2CCN(C)C)n2nc(SCc3ccc(Br)cc3)nc2n1,–
5820,Cn1nnnc1Sc1cc(-c2ccccc2)nc2ncnn12,–
214,CCCSc1nc2nc(C)cc(Sc3nnnn3CCN(C)C)n2n1,–
67,C#CCSc1nc2nc(C)cc(Sc3nnnn3CCN(C)C)n2n1,–
706,CCc1cc(Sc2nnnn2CCN(C)C)n2ncnc2n1,–
78,Cc1ccc(CSc2nc3nc(C)cc(Sc4nnnn4CCN(C)C)n3n2)cc1,–
–,CCCCN1CCC(N(Cc2ccccc2)C(=O)Nc2ccc(Cl)c(Cl)c2)CC1,IC50 [20]: 60 nM; Activity [21]: 0.2%; Activity [22]: 0.7%; Activity [23]: 0.5%
3880,Oc1ccc(-n2nnnc2Sc2cc(-c3ccccc3)nc3ncnn23)cc1,–
–,CCC(=O)N[C@@H](Cc1nc2ccc(C(C)C)cc2s1)C(=O)N[C@H](CNC(=O)CCN1CCOCC1)C1CCCCC1,inhibition [12]: inactive; inhibition [24]: Dose-Dependent Effect; Activity [25]: 0.7%; Activity [26]: 1.3%; inhibition [16]: inactive; inhibition [17]: inactive; inhibition [18]: inactive; inhibition [19]: inactive; Activity [27]: Active; Activity [28]: 1.3%
130,CN(C)CCn1nnnc1Sc1cc(-c2ccccc2)nc2ncnn12,–
127,CN(C)CCn1nnnc1Sc1cc(C2CC2)nc2ncnn12,–
654,Cc1cc(Sc2nnnn2CCN(C)C)n2nc(SCc3ccccc3C(F)(F)F)nc2n1,–
> 50000,CN(C)CCn1nnnc1Sc1ncnc2ccsc12,–
